Assay results as given in ChEMBL document CHEMBL1143245, “Large neutral amino acid transporter enables brain drug delivery via prodrugs” (J Med Chem, 2008).
Blank lines part the entries; values can stand above or below the molecule they belong to.

Columns and labels:
[1] = target: Large neutral amino acids transporter small subunit 1 (Rattus norvegicus) (UniProt Q63016); test: Binding affinity at LAT1 in rat brain assessed Inhibition of [14C]L-leucine PA uptake at 70 uM; type: tissue-based
Summary of the method: (§1)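 In situ rat brain perfusion with pH 7.4 bicarbonate-buffered saline (37 °C, 95% O2/5% CO2). [14C]L-leucine 0.2 µCi/mL perfused 30 s alone (100% PA product) or co-perfused with 70 µM prodrug. PA product derived from brain radioactivity measured by liquid scintillation counting; [14C]sucrose (0.2 µCi/mL) used as vascular marker. Inhibition relative to control PA; n=3–5.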

[2] = target: Large neutral amino acids transporter small subunit 1 (Rattus norvegicus) (UniProt Q63016); test: Inhibition of [14C]L-leucine uptake at LAT1 in rat brain at 70 uM by perfusion technique; type: tissue-based; summary of the method: as §1
[3] = Stability in rat liver assessed as half life of hydrolysis; type: ADME, tissue-based
Summary of the method: (§2)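 Enzymatic hydrolysis at 37 °C in rat serum diluted to 80%, brain homogenate diluted to 20%, or liver homogenate diluted to 50% (v/v) with 0.16 M phosphate buffer pH 7.4. Aliquots taken into acetonitrile to precipitate protein, then analysed by HPLC. Pseudo-first-order half-lives; n=3.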

[4] = Stability in aqueous buffer at pH 7.4; type: physicochemical
Summary of the method: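 Chemical hydrolysis in 0.16 M phosphate buffer pH 7.4 (ionic strength 0.5) at 37 °C in a thermostatted water bath. Disappearance followed by HPLC; pseudo-first-order half-life; n=2.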

[5] = Stability in rat brain assessed as half life of hydrolysis; type: ADME, tissue-based; summary of the method: as §2
Brain [6] = test: Drug uptake in rat brain at 64 uM by perfusion technique; type: ADME, tissue-based; details: in vivo
Summary of the method: (§3)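 Rat brain perfused in situ for 60 s at 37 °C with 64 µM prodrug, alone or with 2 mM BCH added to the medium. Vasculature washed 30 s with cold prodrug-free medium. Brain uptake in pmol/mg/min quantified by HPLC after extraction; n=3; two-tailed independent t test.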

Brain [7] = test: Drug uptake in rat brain at 64 uM in presence of 2-aminobicyclo(2,2,1)heptane-2-carboxylic acid by perfusion technique; type: ADME, tissue-based; details: in vivo; summary of the method: as §3
Brain [8] = test: (§4) Drug uptake in rat brain after 60 secs perfusion; type: ADME, tissue-based; details: in vivo, 1 min
Summary of the method: (§5)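 In situ rat brain perfusion, 60 s at 37 °C, with seven prodrug concentrations from 0 to 138 µM in bicarbonate-buffered saline pH 7.4. Vasculature then washed 30 s with cold (5 °C) prodrug-free medium. Brain hemisphere homogenised, acidified, ethyl acetate-extracted and analysed by HPLC. Km and Vmax from nonlinear Michaelis–Menten fit; mean ± SD, n=3.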

[9] = as §4; type: ADME, tissue-based; details: brain, other: perfusion; summary of the method: as §5
[10] = Stability in rat serum assessed as half life of hydrolysis; type: ADME, cell-free; summary of the method: as §2

Large neutral amino acids transporter small subunit 1 (Rattus norvegicus), sequence (Q63016 whole entry, looked up, the tested form may be a part): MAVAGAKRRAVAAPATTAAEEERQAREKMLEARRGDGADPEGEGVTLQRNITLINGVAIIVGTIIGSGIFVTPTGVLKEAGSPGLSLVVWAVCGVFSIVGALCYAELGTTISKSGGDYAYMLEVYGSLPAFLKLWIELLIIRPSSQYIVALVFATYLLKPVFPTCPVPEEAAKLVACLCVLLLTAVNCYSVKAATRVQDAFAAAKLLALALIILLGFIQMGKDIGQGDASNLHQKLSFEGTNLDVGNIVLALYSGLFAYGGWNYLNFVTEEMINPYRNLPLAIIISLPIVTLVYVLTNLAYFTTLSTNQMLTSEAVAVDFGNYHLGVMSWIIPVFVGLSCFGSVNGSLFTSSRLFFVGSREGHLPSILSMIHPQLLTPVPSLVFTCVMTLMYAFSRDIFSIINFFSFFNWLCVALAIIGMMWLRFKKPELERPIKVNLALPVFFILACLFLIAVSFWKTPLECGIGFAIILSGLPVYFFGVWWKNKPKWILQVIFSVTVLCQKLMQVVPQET

SMILES: CC(C(=O)NC(Cc1ccccc1)C(=O)O)c1cccc(C(=O)c2ccccc2)c1 (stereo not drawn)
- Activity [1]: 0.0191 mL/s/g

SMILES: CC(C)CC(NC(=O)C(C)c1cccc(C(=O)c2ccccc2)c1)C(=O)O (stereo not drawn)
- Activity [1]: 0.0266 mL/s/g

SMILES: CC(C(=O)Oc1ccc(C[C@H](N)C(=O)O)cc1)c1cccc(C(=O)c2ccccc2)c1.Cl (stereo partly drawn)
- inhibition [2]: 98.5%
- half-life [3]: 2.8 min
- half-life [4]: 1350 min
- half-life [5]: 4.4 min
- Drug uptake (Brain [6]): 0.846 pmol/min/mg
- Drug uptake (Brain [7]): 0.362 pmol/min/mg
- Vmax (Brain [8]): 1.41 pmol/min/mg
- Km at 1 min [9]: 22.5 µM
- half-life [10]: 10.2 min

Next, values leading:

- Activity [1]: 0.0282 mL/s/g
SMILES: CC(C(=O)OCCOC(=O)[C@@H](N)Cc1ccccc1)c1cccc(C(=O)c2ccccc2)c1 (stereo partly drawn)

- Activity [1]: 0.0212 mL/s/g
SMILES: CC(C)C[C@H](N)C(=O)OCCOC(=O)C(C)c1cccc(C(=O)c2ccccc2)c1 (stereo partly drawn)
